Target: T1, Ileal sodium/bile acid cotransporter (Homo sapiens, UniProt Q12908)
T1 sequence (Q12908 whole entry): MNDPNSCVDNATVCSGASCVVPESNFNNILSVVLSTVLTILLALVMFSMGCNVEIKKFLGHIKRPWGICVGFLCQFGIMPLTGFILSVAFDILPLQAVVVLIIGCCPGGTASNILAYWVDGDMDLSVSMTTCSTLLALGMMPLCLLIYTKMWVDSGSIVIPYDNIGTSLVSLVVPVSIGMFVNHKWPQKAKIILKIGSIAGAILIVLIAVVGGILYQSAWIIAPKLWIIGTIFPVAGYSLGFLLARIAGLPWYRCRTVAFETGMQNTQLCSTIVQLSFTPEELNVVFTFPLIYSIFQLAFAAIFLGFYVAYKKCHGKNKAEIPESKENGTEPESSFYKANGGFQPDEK
Assay: Inhibition of human ASBT expressed in MDCK cells assessed as inhibition of [3H]taurocholic acid uptake after 10 mins by liquid scintillation counting
Format: cell-based
Summary of the method: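 Stably transfected hASBT-MDCK cells grown in DMEM with 10% FBS, penicillin/streptomycin and 1 mg/mL geneticin, seeded at 1.5 million/well, induced with 10mM sodium butyrate for 12-17 h before study on day 4. Cells washed with chilled sodium-free buffer, lysed in NaOH, neutralized, counted.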

SMILES	Ki [µM]
C[C@H](CCC(=O)N[C@@H](CCC(=O)Nc1ccc(Cl)cc1)C(=O)O)[C@H]1CC[C@H]2[C@@H]3[C@H](O)C[C@H]4C[C@H](O)CC[C@]4(C)[C@H]3CC[C@]12C	1.91
C[C@H](CCC(=O)N[C@@H](CCC(=O)Nc1ccc(C(F)(F)F)cc1)C(=O)O)[C@H]1CC[C@H]2[C@@H]3[C@H](O)C[C@H]4C[C@H](O)CC[C@]4(C)[C@H]3CC[C@]12C	2.02
C[C@H](CCC(=O)N[C@@H](CCC(=O)Nc1ccccc1F)C(=O)O)[C@H]1CC[C@H]2[C@@H]3[C@H](O)C[C@H]4C[C@H](O)CC[C@]4(C)[C@H]3CC[C@]12C	2.31
C[C@H](CCC(=O)N[C@@H](CCC(=O)Nc1cccc(F)c1)C(=O)O)[C@H]1CC[C@H]2[C@@H]3[C@H](O)C[C@H]4C[C@H](O)CC[C@]4(C)[C@H]3CC[C@]12C	1.25
C[C@H](CCC(=O)N[C@@H](CCC(=O)Nc1ccc(F)cc1)C(=O)O)[C@H]1CC[C@H]2[C@@H]3[C@H](O)C[C@H]4C[C@H](O)CC[C@]4(C)[C@H]3CC[C@]12C	3.02
Cc1ccccc1NC(=O)CC[C@H](NC(=O)CC[C@@H](C)[C@H]1CC[C@H]2[C@@H]3[C@H](O)C[C@H]4C[C@H](O)CC[C@]4(C)[C@H]3CC[C@]12C)C(=O)O	2.63
Cc1cccc(NC(=O)CC[C@H](NC(=O)CC[C@@H](C)[C@H]2CC[C@H]3[C@@H]4[C@H](O)C[C@H]5C[C@H](O)CC[C@]5(C)[C@H]4CC[C@]23C)C(=O)O)c1	0.889
Cc1ccc(NC(=O)CC[C@H](NC(=O)CC[C@@H](C)[C@H]2CC[C@H]3[C@@H]4[C@H](O)C[C@H]5C[C@H](O)CC[C@]5(C)[C@H]4CC[C@]23C)C(=O)O)cc1	3.2
COc1ccccc1NC(=O)CC[C@H](NC(=O)CC[C@@H](C)[C@H]1CC[C@H]2[C@@H]3[C@H](O)C[C@H]4C[C@H](O)CC[C@]4(C)[C@H]3CC[C@]12C)C(=O)O	3.89
COc1cccc(NC(=O)CC[C@H](NC(=O)CC[C@@H](C)[C@H]2CC[C@H]3[C@@H]4[C@H](O)C[C@H]5C[C@H](O)CC[C@]5(C)[C@H]4CC[C@]23C)C(=O)O)c1	4.22
COc1ccc(NC(=O)CC[C@H](NC(=O)CC[C@@H](C)[C@H]2CC[C@H]3[C@@H]4[C@H](O)C[C@H]5C[C@H](O)CC[C@]5(C)[C@H]4CC[C@]23C)C(=O)O)cc1	6.09
C[C@H](CCC(=O)N[C@@H](CCC(=O)Nc1ccccc1C(C)(C)C)C(=O)O)[C@H]1CC[C@H]2[C@@H]3[C@H](O)C[C@H]4C[C@H](O)CC[C@]4(C)[C@H]3CC[C@]12C	3.93
C[C@H](CCC(=O)N[C@@H](CCC(=O)Nc1cccc(C(C)(C)C)c1)C(=O)O)[C@H]1CC[C@H]2[C@@H]3[C@H](O)C[C@H]4C[C@H](O)CC[C@]4(C)[C@H]3CC[C@]12C	0.587
C[C@H](CCC(=O)N[C@@H](CCC(=O)Nc1ccc(C(C)(C)C)cc1)C(=O)O)[C@H]1CC[C@H]2[C@@H]3[C@H](O)C[C@H]4C[C@H](O)CC[C@]4(C)[C@H]3CC[C@]12C	0.275
COC(=O)c1ccccc1NC(=O)CC[C@H](NC(=O)CC[C@@H](C)[C@H]1CC[C@H]2[C@@H]3[C@H](O)C[C@H]4C[C@H](O)CC[C@]4(C)[C@H]3CC[C@]12C)C(=O)O	2.3
COC(=O)c1cccc(NC(=O)CC[C@H](NC(=O)CC[C@@H](C)[C@H]2CC[C@H]3[C@@H]4[C@H](O)C[C@H]5C[C@H](O)CC[C@]5(C)[C@H]4CC[C@]23C)C(=O)O)c1	7.65
COC(=O)c1ccc(NC(=O)CC[C@H](NC(=O)CC[C@@H](C)[C@H]2CC[C@H]3[C@@H]4[C@H](O)C[C@H]5C[C@H](O)CC[C@]5(C)[C@H]4CC[C@]23C)C(=O)O)cc1	4.03

SMILES	Ki [µM]
C[C@H](CCC(=O)N[C@@H](CCC(=O)Nc1ccccc1N)C(=O)O)[C@H]1CC[C@H]2[C@@H]3[C@H](O)C[C@H]4C[C@H](O)CC[C@]4(C)[C@H]3CC[C@]12C	2.64
C[C@H](CCC(=O)N[C@@H](CCC(=O)Nc1cccc(N)c1)C(=O)O)[C@H]1CC[C@H]2[C@@H]3[C@H](O)C[C@H]4C[C@H](O)CC[C@]4(C)[C@H]3CC[C@]12C	16.3
C[C@H](CCC(=O)N[C@@H](CCC(=O)Nc1ccc(N)cc1)C(=O)O)[C@H]1CC[C@H]2[C@@H]3[C@H](O)C[C@H]4C[C@H](O)CC[C@]4(C)[C@H]3CC[C@]12C	15.9
C[C@H](CCC(=O)N[C@@H](CCC(=O)Nc1ccc(F)cc1F)C(=O)O)[C@H]1CC[C@H]2[C@@H]3[C@H](O)C[C@H]4C[C@H](O)CC[C@]4(C)[C@H]3CC[C@]12C	3.16
Cc1cccc(C)c1NC(=O)CC[C@H](NC(=O)CC[C@@H](C)[C@H]1CC[C@H]2[C@@H]3[C@H](O)C[C@H]4C[C@H](O)CC[C@]4(C)[C@H]3CC[C@]12C)C(=O)O	8.07
Cc1cccc(NC(=O)CC[C@H](NC(=O)CC[C@@H](C)[C@H]2CC[C@H]3[C@@H]4[C@H](O)C[C@H]5C[C@H](O)CC[C@]5(C)[C@H]4CC[C@]23C)C(=O)O)c1C	4.3
COc1cc(NC(=O)CC[C@H](NC(=O)CC[C@@H](C)[C@H]2CC[C@H]3[C@@H]4[C@H](O)C[C@H]5C[C@H](O)CC[C@]5(C)[C@H]4CC[C@]23C)C(=O)O)cc(OC)c1	5.19
C[C@H](CCC(=O)N[C@@H](CCC(=O)Nc1ccccc1C(=O)O)C(=O)O)[C@H]1CC[C@H]2[C@@H]3[C@H](O)C[C@H]4C[C@H](O)CC[C@]4(C)[C@H]3CC[C@]12C	40.4
C[C@H](CCC(=O)N[C@@H](CCC(=O)Nc1cccc(C(=O)O)c1)C(=O)O)[C@H]1CC[C@H]2[C@@H]3[C@H](O)C[C@H]4C[C@H](O)CC[C@]4(C)[C@H]3CC[C@]12C	35.9
C[C@H](CCC(=O)N[C@@H](CCC(=O)Nc1ccc(C(=O)O)cc1)C(=O)O)[C@H]1CC[C@H]2[C@@H]3[C@H](O)C[C@H]4C[C@H](O)CC[C@]4(C)[C@H]3CC[C@]12C	108
C[C@H](CCC(=O)N[C@@H](CCC(=O)NCc1cccc(C(=O)O)c1)C(=O)O)[C@H]1CC[C@H]2[C@@H]3[C@H](O)C[C@H]4C[C@H](O)CC[C@]4(C)[C@H]3CC[C@]12C	126
C[C@H](CCC(=O)N[C@@H](CCC(=O)NCc1ccc(C(=O)O)cc1)C(=O)O)[C@H]1CC[C@H]2[C@@H]3[C@H](O)C[C@H]4C[C@H](O)CC[C@]4(C)[C@H]3CC[C@]12C	41
CC(CCC(=O)NC(CCC(=O)Nc1ccc(NC(=O)OC(C)(C)C)cc1)C(=O)O)C1CCC2C3C(O)CC4CC(O)CCC4(C)C3CCC12C (centres undefined)	5.26
C[C@H](CCC(=O)N[C@@H](CCC(=O)Nc1cccc(C(=O)O)c1)C(=O)OOCc1ccccc1)[C@H]1CC[C@H]2[C@@H]3[C@H](O)C[C@H]4C[C@H](O)CC[C@]4(C)[C@H]3CC[C@]12C	2.24
CCOC(=O)c1ccccc1NC(=O)CCC(NC(=O)CCC(C)C1CCC2C3C(O)CC4CC(O)CCC4(C)C3CCC12C)C(=O)O (centres undefined)	1.15
CCOC(=O)c1ccc(NC(=O)CCC(NC(=O)CCC(C)C2CCC3C4C(O)CC5CC(O)CCC5(C)C4CCC23C)C(=O)O)cc1 (centres undefined)	5.16
CC(CCC(=O)NC(CCC(=O)Nc1cccc(NC(=O)OC(C)(C)C)c1)C(=O)O)C1CCC2C3C(O)CC4CC(O)CCC4(C)C3CCC12C (centres undefined)	6.53

— ChEMBL document CHEMBL1177709, “Molecular switch controlling the binding of anionic bile acid conjugates to human apical sodium-dependent bile acid transporter” (J Med Chem, 2010)
